How the values were obtained:
[1] = Dose-limiting toxicity and RP2D, phase Ia dose escalation; format: in vivo, human
In short: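 Phase Ia used Bayesian logistic regression–guided escalation of the oral nanosuspension, with or without durvalumab; capsule cohorts took 75, 150 or 200 mg once daily. A DLT was non-disease-related toxicity before day 21 (monotherapy) or end of cycle 2 (combination), e.g. grade ≥4 neutropenia >7 days or grade ≥3 nonhematologic toxicity.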

[2] = Plasma pharmacokinetics of AZD4635 and active metabolite in patients; format: in vivo, human; conditions: for half-life: plasma, oral
[3] = test system: metastatic castration-resistant prostate cancer (mCRPC); experiment: Tumor response; format: in vivo, human
[4] = test system: colorectal cancer (IO-naïve); experiment: Tumor response; format: in vivo, human
[5] = test system: NSCLC (post-IO); experiment: Tumor response; format: in vivo, human
[6] = healthy volunteers; ref [32]; cited from earlier work
[7] = test system: CYP1A2; conditions: clinical drug–drug interaction study with fluvoxamine; ref [34]; cited from earlier work
[8] = test system: intratumoral adenosine signaling; conditions: ref [12], cited from earlier work

Cc1cc(-c2nnc(N)nc2-c2ccc(F)cc2)cc(Cl)n1 [AZD4635]
DLTs ([1]; capsule formulation, doses of up to 200 mg): no DLTs
Patients with a DLT ([1]; phase Ia, nanosuspension monotherapy 75 mg or 100 mg once daily): No patients
Patients with DLTs ([1]; phase Ia, nanosuspension monotherapy 125 mg twice daily, out of 3 patients): 2
Accumulation in exposure (Cmax and AUC) ([2]; following multiple dosing): minimal accumulation
PK profile ([2]; human, in vivo): linear and dose-proportional
half-life ([2]; human, median t1/2, after a single dose, across doses): 7.92 to 14.5 h
half-life ([2]; human, t1/2, overall (range, 11–24 hours)): ~14 h
Disease control rate (DCR; CR, PR, or SD for at least 22 weeks) ([3]; mCRPC): 18.0%
Duration of response ([3]; mCRPC responders, monotherapy and plus durvalumab together): 2.3 to 34.0 months
Tumor responses ([3]; mCRPC, responders/evaluable): 2/39
Confirmed PR ([3]; mCRPC, tumor response–evaluable population): 2 patients
Best response of stable disease (SD) after a minimum of 2 cycles [4]: 9 (45.0%) n (%)
Best response of SD ([5]; NSCLC): 5 (33.3%) n (%)
Disease control at 22 Weeks, Yes ([5]; NSCLC Post-IO): 1 (6.7%) n (%)
AUC of capsule formulation compared with nanosuspension, higher by [6]: ~10%
Cmax of capsule formulation compared with nanosuspension, higher by [6]: approximately 27%
Metabolism [7]: primarily metabolized by CYP1A2
Patients with concordant increases in gene-expression signatures of cytolytic activity and IFNG signaling ([8]; among the 5 patients with decreased adenosine signaling): 4 patients
Patients in whom intratumoral adenosine signaling decreased ([8]; nanosuspension 75 or 100 mg, 2 weeks of monotherapy, of 7 patients): 5 patients

Source: paper PMC9660540 (Clinical Cancer Research, 2022)
